What all share (assay type): functional
For one assay, the system named is Priestia megaterium. As to the kind of experiment: Antibacterial activity against Bacillus megaterium at 10 mg/mL by agar diffusion test. The settings on record: read-out: IZ. The procedure, abridged: (§1)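 Agar diffusion test. Activity is scored on a 1-4 scale by the radius of the inhibition zone: 1-10 mm = 1, 10-20 mm = 2, 20-30 mm = 3, 30-40 mm = 4.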
A general note: Agar diffusion results depend on both activity and mobility in agar.

For another assay, the system named is Microbotryum violaceum. The assay can be described thus: Antifungal activity against Ustilago violacea at 10 mg/mL by agar diffusion test. The settings on record: read-out: IZ. The procedure, abridged: as §1
Another assay has as its system [Chlorella] fusca. As to the kind of experiment: Herbicidal activity against Chlorella fusca at 10 mg/mL by agar diffusion test. The settings on record: Scenedesmus fuscus; read-out: IZ. Put shortly:
as §1

Assay [1] has as its system Aspergillus pseudoglaucus. As to the kind of experiment: Antifungal activity against Eurotium repens at 10 mg/mL by agar diffusion test. The settings on record: read-out: IZ. Put shortly:
as §1

The test system of a further assay is Mycotypha microspora. As to the kind of experiment: Antifungal activity against Mycotypha microspora at 10 mg/mL by agar diffusion test. Particulars: read-out: IZ. The procedure, abridged:
as §1

In the next assay the test system is Escherichia coli. The assay can be described thus: Antibacterial activity against Escherichia coli at 10 mg/mL by agar diffusion test. The settings on record: read-out: IZ. The procedure, abridged: as §1
The test system of a further assay is Lepidium sativum. As to the kind of experiment: Herbicidal activity against Lepidium sativum assessed as growth inhibition at 10 mg/mL relative to control.
Another assay concerns Lemna minor. As to the kind of experiment: Herbicidal activity against Lemna minor assessed as growth inhibition at 10 mg/mL after 1 and 6 days relative to control. Put shortly: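 Lemna minor growth inhibition. 10 mg of sample is dissolved in 0.05 mL MeOH plus 0.05 mL acetone and added to 10 mL test medium (growth medium without sucrose) in 5 cm Petri dishes, each holding 15 plants. Plants are scored after 1 and 6 days.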

Broadly, the inhibition is the relative decrease from the control value, in per cent.

Turning to `CO[C@H]1OC(=O)C=C2C1=C[C@H]1OC(=O)[C@@]3(C)CCC[C@@]2(C)[C@@H]13`, the figures for the zone of inhibition at 10000 µg/mL (with Priestia megaterium; in the assay with Microbotryum violaceum; in assay [Chlorella] fusca) were 1 mm, 30 mm and 20 mm, respectively.

With `CO[C@H]1OC(=O)C=C2[C@@]13O[C@@H]3[C@H]1OC(=O)[C@@]3(C)CCC[C@@]2(C)[C@@H]13`, the zone of inhibition at 10000 µg/mL in assay [1] was 1 mm; in the assay on Priestia megaterium, 1 mm; in the assay with Mycotypha microspora, 1 mm; in the assay on Microbotryum violaceum it was 10 mm; with Escherichia coli, 0 mm; in assay [Chlorella] fusca, 10 mm. In addition, the inhibition at 10000 µg/mL with Lepidium sativum was 100%; in the assay with Lemna minor, greater than 90%.

Take `C[C@@]12CCC[C@]3(C)C4=CC(=O)O[C@@H](O)[C@]45O[C@@H]5[C@@H](OC1=O)[C@@H]23` [OIDIOLACTONE D]: the zone of inhibition at 10000 µg/mL in assay [1] turned out to be 1 mm; with Priestia megaterium, 0 mm; with Mycotypha microspora it was 1 mm; with Microbotryum violaceum, 1 mm; in the assay with Escherichia coli, 0 mm; in assay [Chlorella] fusca, 1 mm.

Take `C[C@]12CCC[C@](C)(C(=O)O)[C@@H]1C=C[C@]1(O)COC(=O)C[C@H]21` [OIDIOLACTONE E]: the zone of inhibition at 10000 µg/mL in assay [1] was determined as 1 mm; with Priestia megaterium it was 0 mm; with Mycotypha microspora, 0 mm; in the assay on Microbotryum violaceum it was 1 mm; with Escherichia coli, 0 mm; in assay [Chlorella] fusca, 1 mm.
